Activity calls are given as the source filed them. No cut-off for these calls is given here.
Tests used:
[1] = target: T1, Indoleamine 2,3-dioxygenase 1 (Homo sapiens, UniProt P14902); assay: Binding affinity to NT650-NHS fluorophore-labeled recombinant human N-terminal His-tagged IDO1 expressed in Escherichia coli measured after 10 mins by microscale thermophoresis assay
Target sequence in this assay (P14902 whole entry): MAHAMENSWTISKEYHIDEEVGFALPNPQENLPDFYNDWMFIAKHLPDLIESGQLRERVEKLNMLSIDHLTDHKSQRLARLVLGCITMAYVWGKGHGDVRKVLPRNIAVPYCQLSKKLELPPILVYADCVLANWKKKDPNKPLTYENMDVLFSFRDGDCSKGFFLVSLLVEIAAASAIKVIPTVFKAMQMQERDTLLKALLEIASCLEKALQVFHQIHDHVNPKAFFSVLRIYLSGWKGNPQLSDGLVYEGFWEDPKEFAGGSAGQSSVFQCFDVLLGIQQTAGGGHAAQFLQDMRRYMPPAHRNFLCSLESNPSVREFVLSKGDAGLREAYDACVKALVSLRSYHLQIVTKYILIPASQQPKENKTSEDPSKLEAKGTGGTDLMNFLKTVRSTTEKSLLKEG

Mus musculus [2] = assay: In vivo inhibition of IDO1 in BALB/c mouse assessed as reduction in L-kyn level at 10 mg/kg, iv measured up to 30 mins by LC-HRMS analysis; assay type: functional, organism-based
Summary of the method: (§1)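 After a single 10 mg/kg i.v. dose in mice, plasma L-Kyn was measured at 0, 2, 5, 15 and 30 min and at 8 h post-injection, and compared with basal level.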

[3] = Inhibition of CYP450 in rat liver microsomes assessed as reduction in aminopyrine N-demethylase activity preincubated for 3 mins followed by NADPH addition and measured after 15 mins by iodometric titration method; assay type: ADME; conditions: for inhibition (INH): rat, microsomes, 0.25 h
Summary of the method: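 CYP inhibition read by aminopyrine N-demethylase activity, with IC50 determined from concentration–response curves. Ketoconazole (CYP3A inhibitor) served as reference.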

Mus musculus [4] = assay: In vivo inhibition of IDO1 in BALB/c mouse assessed as reduction in L-kyn level at 10 mg/kg, iv measured after 8 hrs by LC-HRMS analysis; assay type: functional, organism-based; summary of the method: as §1
[5] = Drug metabolism in CD-1 mouse liver microsomes assessed as benzimidazole oxidation at 50 uM measured after 1 hr by LC-HRMS analysis; assay type: ADME, Microsome
[6] = Drug metabolism in CD-1 mouse liver microsomes assessed as oxidative N-dealkylation at 50 uM measured after 1 hr by LC-HRMS analysis; assay type: ADME, Microsome
[7] = Metabolic stability in CD-1 mouse liver microsomes assessed as parent compound remaining at 50 uM measured after 1 hr in presence of NADPH generating system by UV-LC/MS analysis; assay type: ADME, Microsome; conditions: read-out: Stability
Summary of the method: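 Mouse liver microsomes activated with NADPH. Residual parent compound was measured after 1 h incubation.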

[8] = target: T1, Indoleamine 2,3-dioxygenase 1; assay: Selectivity ratio of IC50 for IDO1 in IFNgamma-stimulated human DAN-G cells to IC50 for IDO1 in IFNgamma-stimulated human HepG2 cells
Target sequence in this assay (P14902 whole entry, looked up): as the sequence (P14902 whole entry) above

[9] = target: T1, Indoleamine 2,3-dioxygenase 1; assay: Selectivity ratio of IC50 for IDO1 in IFNgamma-stimulated human DAN-G cells to IC50 for IDO1 in IFNgamma-stimulated human MCF7 cells
Target sequence in this assay (P14902 whole entry, looked up): as the sequence (P14902 whole entry) above

[10] = target: T1, Indoleamine 2,3-dioxygenase 1; assay: Selectivity ratio of IC50 for IDO1 in IFNgamma-stimulated human DAN-G cells to IC50 for IDO1 in IFNgamma-stimulated human LXF-289 cells
Target sequence in this assay (P14902 whole entry, looked up): as the sequence (P14902 whole entry) above

[11] = target: T1, Indoleamine 2,3-dioxygenase 1; assay: Selectivity ratio of IC50 for IDO1 in IFNgamma-stimulated human DAN-G cells to IC50 for IDO1 in IFNgamma-stimulated human A375 cells
Target sequence in this assay (P14902 whole entry, looked up): as the sequence (P14902 whole entry) above

[12] = target: T1, Indoleamine 2,3-dioxygenase 1; assay: Selectivity ratio of IC50 for IDO1 in IFNgamma-stimulated human DAN-G cells to IC50 for IDO1 in IFNgamma-stimulated human HeLa cells
Target sequence in this assay (P14902 whole entry, looked up): as the sequence (P14902 whole entry) above

[13] = target: T1, Indoleamine 2,3-dioxygenase 1; assay: Inhibition of IDO1 in IFNgamma-stimulated human DAN-G cells assessed as reduction in L-Kyn level measured after 48 hrs by HPLC analysis; assay type: cell-based
Target sequence in this assay (P14902 whole entry): as above

[14] = target: T1, Indoleamine 2,3-dioxygenase 1; assay: Inhibition of IDO1 in IFNgamma-stimulated human HepG2 cells assessed as reduction in L-Kyn level measured after 48 hrs by HPLC analysis; assay type: cell-based
Target sequence in this assay (P14902 whole entry): as above

[15] = target: T1, Indoleamine 2,3-dioxygenase 1; assay: Inhibition of IDO1 in IFNgamma-stimulated human MCF7 cells assessed as reduction in L-Kyn level measured after 48 hrs by HPLC analysis; assay type: cell-based
Target sequence in this assay (P14902 whole entry): as above

[16] = target: T1, Indoleamine 2,3-dioxygenase 1; assay: Inhibition of IDO1 in IFNgamma-stimulated human LXF-289 cells assessed as reduction in L-Kyn level measured after 48 hrs by HPLC analysis
Target sequence in this assay (P14902 whole entry): as above

[17] = target: T1, Indoleamine 2,3-dioxygenase 1; assay: Inhibition of IDO1 in IFNgamma-stimulated human HeLa cells assessed as reduction in L-Kyn level measured after 48 hrs by HPLC analysis; assay type: cell-based
Target sequence in this assay (P14902 whole entry): as above

[18] = target: Tryptophan 2,3-dioxygenase (Mus musculus, UniProt P48776); assay: Inhibition of mouse TDO transfected in P815 cells assessed as reduction in L-Kyn level measured after 16 hrs by HPLC analysis; assay type: cell-based
Summary of the method: (§2)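 P815 mastocytoma cells stably expressing mouse IDO1 (P1.IDO1) or TDO (P1.TDO) were treated with serial dilutions for 16 h. L-Kyn secreted into the culture supernatant was quantified by HPLC, and an IC50 was determined in each line.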

[19] = target: Indoleamine 2,3-dioxygenase 1 (Mus musculus, UniProt P28776); assay: Inhibition of mouse IDO1 transfected in P815 cells assessed as reduction in L-Kyn level measured after 16 hrs by HPLC analysis; assay type: cell-based; summary of the method: as §2
[20] = target: T1, Indoleamine 2,3-dioxygenase 1; assay: Inhibition of IDO1 in IFNgamma-stimulated human A375 cells assessed as reduction in L-Kyn level at 10 uM measured after 48 hrs by HPLC analysis relative to control
Summary of the method: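 Screen in melanoma A375 cells, which express IDO1 when treated with recombinant human IFN-γ. Cells were left untreated or given 10 µM compound for 48 h. L-Kyn was then measured. Cell viability was also checked.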
Target sequence in this assay (P14902 whole entry, looked up): as the sequence (P14902 whole entry) above

[21] = Cytotoxicity against human A375 cells assessed as cell viability at 1 uM measured after 48 hrs by MTT assay relative to control; assay type: cell-based, A-375; conditions: read-out: Activity
Summary of the method: (§3)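 A375 cells, unstimulated or stimulated with recombinant human IFN-γ, were left untreated or treated with 1 µM compound for 48 h. L-Kyn was measured by HPLC and cell viability was assessed.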

[22] = target: T1, Indoleamine 2,3-dioxygenase 1; assay: Inhibition of IDO1 in IFNgamma-stimulated human A375 cells assessed as reduction in L-Kyn level at 1 uM measured after 48 hrs by HPLC analysis relative to control; summary of the method: as §3
Monocyte [23] = assay: Cytotoxicity against PDAC patient derived monocytes assessed as reduction in cell viability at 30 uM measured after 24 hrs by Annexin-V APC/7-AAD staining based flow cytometric analysis; conditions: human
Summary of the method: (§4)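 Monocytes from healthy donors (n=3) and from PDAC patients (n=3) were treated for 24 h, with DMSO as control. Viability was normalized to untreated cells. Healthy-donor cells received a range of concentrations; PDAC cells received 30 µM.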

Monocyte [24] = assay: Cytotoxicity against human monocytes assessed as reduction in cell viability at 30 uM measured after 24 hrs by Annexin-V APC/7-AAD staining based flow cytometric analysis; summary of the method: as §4
[25] = target: T1, Indoleamine 2,3-dioxygenase 1; assay: Inhibition of IDO1 in PDAC patient derived suppressive monocytes co-cultured with human PBMC assessed as reduction in anti-CD3/anti-CD28-stimulated CD3+T cell proliferation at 30 uM preincubated for 4 days followed by co-culturing of monocytes and measured after 24 hrs by flow cytometric analysis
Monocyte [26] = assay: Effect on anti-CD3/anti-CD28-stimulated CD3+T cell proliferation in PDAC patient derived non-suppressive monocytes co-cultured with human PBMC at 30 uM preincubated for 4 days followed by co-culturing of monocytes and measured after 24 hrs by flow cytometric analysis; assay type: cell-based
Summary of the method: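 PDAC patient monocytes (suppressive or non-suppressive) were pre-treated with 30 µM compound or DMSO, then co-cultured for 4 days with Cell Trace-labelled activated CD3+ T cells. T-cell proliferation was read from proliferation peaks and normalized to activated T cells cultured without myeloid cells. Data are mean ± SEM; Mann-Whitney test.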

[27] = Metabolic stability in CD-1 mouse liver microsomes assessed as parent compound remaining at 50 uM measured after 1 hr in presence of NADPH by UV-LC/MS analysis
[28] = target: T1, Indoleamine 2,3-dioxygenase 1; assay: Inhibition of IDO1 in IFNgamma-stimulated human A375 cells assessed as reduction in L-Kyn level measured after 48 hrs by HPLC analysis
[29] = Half life in BALB/c mouse at 10 mg/kg, iv by LC-MS analysis; assay type: ADME, organism-based; conditions: in vivo
Summary of the method: (§5)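 Mice received a single i.v. dose of 10 mg/kg. Serial blood samples were taken and PK parameters derived, including half-life, clearance, volume of distribution and Cmax.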

[30] = Volume of distribution in BALB/c mouse at 10 mg/kg, iv by LC-MS analysis; assay type: ADME, organism-based; conditions: in vivo; summary of the method: as §5
[31] = Cmax in BALB/c mouse at 10 mg/kg, iv by LC-MS analysis; assay type: ADME, organism-based; parameters: dose 10 mg/kg, route intravenous; conditions: in vivo; summary of the method: as §5
Mus musculus [32] = organism: Mus musculus; assay: Selectivity ratio of IC50 for inhibition of mouse TDO transfected in P815 cells to IC50 for inhibition of mouse IDO1 transfected in P815 cells; assay type: cell-based; summary of the method: as §2
Mus musculus [33] = assay: In vivo inhibition of IDO1 in BALB/c mouse assessed as reduction in L-kyn level at 10 mg/kg, iv measured up to 8 hrs by LC-HRMS analysis
[34] = Chemical stability of the compound; assay type: physicochemical
[35] = Inhibition of CYP3A in rat liver microsomes assessed as reduction in aminopyrine N-demethylase activity preincubated for 3 mins followed by NADPH addition and measured after 15 mins by iodometric titration method; assay type: ADME
Summary of the method: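 IC50 derived by fitting concentration–response curves for inhibition of aminopyrine N-demethylase activity, with ketoconazole run as the reference CYP3A inhibitor.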

Sequence of Indoleamine 2,3-dioxygenase 1 (Mus musculus, UniProt P28776) (P28776 whole entry): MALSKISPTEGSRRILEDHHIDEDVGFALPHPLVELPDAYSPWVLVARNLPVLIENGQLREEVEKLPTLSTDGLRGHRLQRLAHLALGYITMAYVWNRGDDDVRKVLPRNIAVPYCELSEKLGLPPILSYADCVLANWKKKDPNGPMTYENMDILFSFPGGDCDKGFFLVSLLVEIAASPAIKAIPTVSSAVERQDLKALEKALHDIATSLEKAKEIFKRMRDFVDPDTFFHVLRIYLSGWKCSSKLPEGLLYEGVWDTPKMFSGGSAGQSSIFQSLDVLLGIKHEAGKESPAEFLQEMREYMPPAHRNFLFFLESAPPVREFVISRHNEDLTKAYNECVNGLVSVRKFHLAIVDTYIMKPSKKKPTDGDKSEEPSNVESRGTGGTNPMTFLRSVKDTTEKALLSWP
Sequence of Tryptophan 2,3-dioxygenase (P48776 whole entry): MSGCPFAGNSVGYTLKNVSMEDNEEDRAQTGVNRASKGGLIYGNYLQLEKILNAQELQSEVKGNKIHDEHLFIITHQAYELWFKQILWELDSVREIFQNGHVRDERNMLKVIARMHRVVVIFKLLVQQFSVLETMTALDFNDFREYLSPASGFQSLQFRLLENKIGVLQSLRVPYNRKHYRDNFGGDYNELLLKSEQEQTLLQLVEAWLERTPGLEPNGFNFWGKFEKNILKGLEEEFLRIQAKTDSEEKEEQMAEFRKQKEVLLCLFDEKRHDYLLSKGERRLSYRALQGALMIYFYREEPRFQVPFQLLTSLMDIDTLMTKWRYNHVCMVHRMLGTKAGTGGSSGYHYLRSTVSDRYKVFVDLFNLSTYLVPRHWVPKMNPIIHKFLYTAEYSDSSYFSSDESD

Drug metabolism [5]	Drug metabolism [6]	remaining at 1 h, 50 µM [7] [%]	Ratio IC50 [11]	IC50 [13] [nM]	IC50 [15] [nM]	IC50 [18] [nM]	IC50 [19] [nM]	inhibition [22] [%]	inhibition [25]	remaining at 1 h, 50 µM [27] [%]	inhibition (INH) [3]	IC50 [28] [nM]	SMILES	viability at 48 h, 1 µM [21] [%]	Activity (Monocyte [23])	Activity (Monocyte [24])	Activity (Monocyte [26])	further results
Metabolite_Detected	Metabolite_Detected	32	> 1	605	21	5460	12.7	96	Active	32	–	–	O=C(NCc1cccc(Cn2cnc3ccccc32)c1)c1cc(Br)c[nH]1	85 to 100	Non-Toxic	Non-Toxic	Non-Toxic	Kd [1]: 550 nM; inhibition (Mus musculus [2]): Active; IC50 [3]: 67700 nM; inhibition (Mus musculus [4]): inactive; Ratio IC50 [8]: > 1; Ratio IC50 [9]: > 1; Ratio IC50 [10]: > 1; Ratio IC50 [12]: > 1; IC50 [14]: 43 nM; IC50 [16]: 14 nM; IC50 [17]: 64 nM; inhibition [20]: > 30%
Metabolite_Detected	Metabolite_Detected	65	1.9	140	83	13200	9.3	94	Active	65	Not Active	72	O=C(NCc1cccc(Cn2cnc3ccccc32)c1)c1cc2ccccc2[nH]1	99	Non-Toxic	Non-Toxic	Non-Toxic	t1/2 [29]: 39 min; Vd [30]: 6.6 L/kg; Cmax [31]: 2680 ng/mL; Ratio IC50 (Mus musculus [32]): > 1000; inhibition (Mus musculus [33]): Active

Continued, compound first:

SMILES	Drug metabolism [5]	Drug metabolism [6]	remaining at 1 h, 50 µM [7] [%]	Ratio IC50 [11]	IC50 [13] [nM]	IC50 [15] [nM]	IC50 [18] [nM]	IC50 [19] [nM]	inhibition [22] [%]	inhibition [25]	remaining at 1 h, 50 µM [27] [%]	inhibition (INH) [3]	IC50 [28] [nM]	viability at 48 h, 1 µM [21] [%]	Activity (Monocyte [23])	Activity (Monocyte [24])	Activity (Monocyte [26])	further results
NS(=O)(=O)NCCNc1nonc1C(=NO)Nc1ccc(F)c(Br)c1 [EPACADOSTAT]	–	–	–	–	–	–	–	–	–	–	–	–	–	97	Non-Toxic	Non-Toxic	–	–
N#Cc1ccc(C(=O)NCc2cccc(Cn3cnc4ccccc43)c2)cc1	Metabolite_Detected	Metabolite_Detected	59	–	1940	110	32300	112	88	–	59	Not Active	90	100	–	–	–	–
O=C(NCc1cccc(Cn2cnc3ccc(Br)cc32)c1)c1cc(Br)c[nH]1	–	–	–	–	–	–	–	–	98	–	–	–	19	99	–	–	–	Stability [34]: Unstable
CC(=O)N1CCN(c2ccc(OCC3COC(Cn4ccnc4)(c4ccc(Cl)cc4Cl)O3)cc2)CC1 (centres undefined) [KETOCONAZOLE]	–	–	–	–	–	–	–	–	–	–	–	–	–	–	–	–	–	IC50 [35]: 6400 nM

Source: ChEMBL document CHEMBL4354865 (J Med Chem, 2020)
